Assay results collected from several papers.
Lines come from different studies, so protocols differ.
Target: Mitogen-activated protein kinase kinase kinase 9 (MAP3K9, Homo sapiens, UniProt P80192)

Compound | observed | method | concentration | remaining binding [%]
FC(F)(F)Oc1cccc(-c2cnc3ccc(-c4ccncc4)nn23)c1 | cell-free assay | competition with immobilised ligand | 5 µM | 77
CN(C)C(=O)Cn1cc(-c2nc([C@@](C)(c3ccc(-c4cnc(N)nc4)cc3)C3CC3)no2)cn1 | cell-free assay | competition with immobilised ligand | 1 µM | 100
Cc1cnc(Nc2ccc(C(=O)N3CCC(N4CCCC4)CC3)cc2)nc1-c1cc2ccccc2s1 | binding | competition with immobilised ligand | 1 µM | 3.3
C[C@@H]1CN(c2ccc3ncc(-c4ccc5[nH]nc(C6CC6)c5c4)n3n2)C[C@H](C)O1 | binding | competition with immobilised ligand | 50 nM | 96
c1cnn2ncc(-c3ccnc(N4CCC45COC5)n3)c2c1 | binding | – | 1 µM | 85
N#Cc1ccc(Nc2ccc3[nH]c(=O)[nH]c3c2)c(Cl)c1 | cell-free assay | competition with immobilised ligand | 1 µM | 100
C[C@@H]1CCN(c2nccc(-c3cnn4ncccc34)n2)C1 | binding | – | 1 µM | 100
CN(C)c1ncnc(-c2ccc3nc(Nc4cc(CN5CCN(C(=O)CC(F)(F)F)CC5)ccn4)[nH]c3c2)c1Cl | cell-free assay | competition with immobilised ligand | 1 µM | 90
N#Cc1ccccc1CSc1nnc2c(n1)[nH]c1ccccc12 | binding | competition with immobilised ligand | 10 µM | 98
CN([C@@H]1CCc2c(CC(=O)O)c3ccccc3n2C1)S(=O)(=O)c1ccc(F)cc1 | cell-free assay | competition with immobilised ligand | 1 µM | 100
CN(C)c1nccc(-c2cnc3ncccn23)n1 | binding | – | 1 µM | 65
O=C(NCCCN1CCOCC1)c1ccc(Nc2ncc(Cl)c(-c3ccc(Cl)s3)n2)cc1 | binding | competition with immobilised ligand | 1 µM | 11
C[C@H](NC(=O)c1cnc2n1[C@](C)(Cc1ccc(C#N)cc1)C(=O)N2c1cc(Cl)c(F)c(Cl)c1)C(=O)NC1(c2ccccn2)CC1 | cell-free assay | competition with immobilised ligand | 1 µM | 100
CN(C)c1ncc(F)c(-c2cnn3ncccc23)n1 | binding | – | 1 µM | 100
COc1cnc(Nc2cccc(S(N)(=O)=O)c2)nc1N1CCN(c2ccccc2)C(=O)C1 | binding | competition with immobilised ligand | 1 µM | 98
O=C(Nc1c[nH]nc1C(=O)NC1CCNCC1)c1cc(F)cc(F)c1 | binding | competition with immobilised ligand | 1 µM | 100
CCN1CCN(Cc2ccc(C(=O)Nc3ccc(C)c(Oc4ccc5c(c4)CC(=O)N5)c3)cc2C(F)(F)F)CC1 | binding | competition with immobilised ligand | 1 µM | 100
CO[C@@H](C)c1c(Nc2ccc([C@@H](N(C)C(=O)C3CCS(=O)(=O)CC3)C(F)(F)F)cc2)cnc2cc(Cl)nn12 | cell-free assay | competition with immobilised ligand | 1 µM | 81
CC(C)(C)c1ccc(-c2nc(CBr)nn2-c2cccc(O)c2)cc1 | cell-free assay | competition with immobilised ligand | 10 µM | 91
O=C(NCCCN1CCOCC1)c1ccc(Nc2nccc(-c3cc4ccccc4s3)n2)cc1 | binding | competition with immobilised ligand | 1 µM | 14
CN(c1nccc(-c2cnn3ncccc23)n1)C1CC1 | binding | – | 1 µM | 85
Cc1nccc(COC(=O)N2C[C@@H]3[C@@H](CNC(=O)c4ccc5[nH]nnc5c4)[C@@H]3C2)n1 | cell-free assay | competition with immobilised ligand | 1 µM | 89
N[C@H]1CCN(c2nccc(-c3cnn4ncccc34)n2)C1 | binding | – | 1 µM | 87
Nc1ncc2c(n1)-c1c([nH]c3ccc(C#CC4CC4)cc13)CCCC2 | binding | competition with immobilised ligand | 1 µM | 100
C[C@@H](c1cccc(C#N)c1)n1cc(Cl)cc(C(N)=O)c1=N | cell-free assay | competition with immobilised ligand | 1 µM | 100
